Compounds with a hit are over-represented: about 6.8% of the library has one in this group of screens.
HSF1 inhib – HSF1 inhibition; NIH3T3-HGL HSE-luciferase, MG132-induced, luminescence 8 h; hits give low values; AID 2098; hit rate 0.77% among 300,000; activity change, negative = inhibition, % at 7.5 µM (by protocol);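 active means more than half of replicate wells show activity change below -50%, luminescence cut by over half; inconclusive means some wells, but at most half, below -50%; inactive means no replicate well below -50%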;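 further: luciferase reports HSF-1 transcriptional activity via heat shock element; 0% = median of DMSO wells and -100% = zero luminescence signal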
ALR H2O2 inh – inhibitors of human sulfhydryl oxidase ALR; P55789; purified ALR, DTT oxidation, H2O2 HRP-luminol luminescence; inhibition, % (test concentration not listed); hit rate 3.8% among 290,000;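 active means mean replicate inhibition above about 79%, with every replicate also reaching it, limit read from the data; inconclusive means only one of the two criteria met; inactive means mean below limit and not every replicate reaching it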
Target sequence (P55789 whole entry, looked up): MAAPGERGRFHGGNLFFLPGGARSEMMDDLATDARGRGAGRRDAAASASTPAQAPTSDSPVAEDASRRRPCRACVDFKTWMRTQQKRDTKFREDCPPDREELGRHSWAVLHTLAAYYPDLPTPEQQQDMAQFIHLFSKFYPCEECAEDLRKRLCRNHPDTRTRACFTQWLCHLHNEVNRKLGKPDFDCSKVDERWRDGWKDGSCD
HSF1 activator – increases HSF-1 driven luciferase reporter signal; NIH3T3-HGL HSF-1 luciferase reporter, MG132, 8 h; 100% = twice DMSO control signal; activation, % at 9 µM; hit rate 1.7% among 300,000; AID 504408;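 active means mean replicate activation of at least 50% with a set share of replicates each reaching 50%; inconclusive means only one of those two conditions met; inactive means mean below 50% and too few replicates reaching it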;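 further: 0% = median of the neutral control wells and 100% = twice that signal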
AI-2 QS modul – modulators of Vibrio harveyi AI-2 quorum sensing system | activity change, % at 7.5 µM | Vibrio harveyi JMH597 AI-2 luminescence/OD600 ratio, 9 h; hits give low values; strain lacks LuxN and CqsS sensors; 0 = neutral-control median | hit rate 0.4% among 300,000 | AID 2094; in the data active means activity change below about -75%, passing the limit was not always enough; inconclusive means no clear call, values can overlap the other calls;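 further: luminescence divided by OD600 gain over 9 h not by final OD600 alone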
PHOSPHO1 block – blocks human PHOSPHO1 phosphatase activity; hit rate 1.1% among 290,000; recombinant PHOSPHO1, absorbance phosphatase assay; inhibition, % at 13.3 µM; Q8TCT1; in the data active means inhibition above about 60%
Target sequence (Q8TCT1 whole entry, looked up): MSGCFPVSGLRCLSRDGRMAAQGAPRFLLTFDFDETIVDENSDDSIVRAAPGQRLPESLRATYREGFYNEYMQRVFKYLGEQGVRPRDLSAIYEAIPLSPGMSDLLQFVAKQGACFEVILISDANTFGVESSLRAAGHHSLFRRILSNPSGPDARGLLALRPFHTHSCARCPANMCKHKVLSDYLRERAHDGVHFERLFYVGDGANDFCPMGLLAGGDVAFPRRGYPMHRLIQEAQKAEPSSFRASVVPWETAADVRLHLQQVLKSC
HCV core dimer – blocks dimerization of HCV core protein; TR-FRET GST/Flag-core106 dimerization, 1536-well; inhibition, % at 5 µM; AID 1899; hit rate 0.33% among 300,000;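 active means inhibition above the mean of all tested compounds plus 3 SD, set per screening campaign, cut at about 45% in these data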
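assay system = GST-tagged and Flag-tagged HCV core protein residues 1-106 | controls = unlabelled core106 and no-GST-core106 wells | incubation = compound-protein-antibody incubation 4 h at 22.5 °C | probe or stimulus = Eu donor and XL665 acceptor anti-tag antibodies | read-out = % inhibition based on acceptor/donor emission ratio | signal = TR-FRET 671 and 617 nm emission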
JMH597 growth rt – retest: blocks Vibrio harveyi JMH597 growth; AID 2726; shares compounds with AI-2 QS modul; OD600 absorbance, 9 h; lacks LuxN and CqsS sensors; growth inhibition, % at 7.5 µM; hit rate 1% among 750;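 active means every replicate shows growth inhibition above 50%; inconclusive means at least half, but not all, replicates pass that cutoff; inactive means fewer than half of replicates pass it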
BB721 lum counter – retest counter-screen: BB721 constitutive quorum sensing luminescence decrease | shares compounds with AI-2 QS modul | hit rate 95% among 750 | Vibrio harveyi BB721 luminescence, 9 h | inhibition, % at 7.5 µM;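 active means inhibition above about 80% in every replicate, not just on average, limit read from the data; inconclusive means at least half of replicates past the limit, but not all; inactive means fewer than half of replicates past the limit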
BB721 growth – retest Vibrio harveyi BB721 growth inhibition. growth inhibition, % at 7.5 µM. OD600 absorbance, 9 h. shares compounds with AI-2 QS modul. hit rate 3% among 750;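 active means every replicate shows growth inhibition above 50%; inconclusive means at least half but not all replicates above 50% inhibition; inactive means under half of replicates above 50% inhibition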
JMH597 AI-2 mod – Vibrio harveyi AI-2 signaling luminescence modulation – JMH597 strain, confirmation; Vibrio harveyi JMH597 AI-2 quorum sensing luminescence, 9 h; luxN and CqsS knockout, AI-2 only; hit rate 97% among 750; inhibition, % at 7.5 µM; shares compounds with AI-2 QS modul;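 active means every replicate shows more than 75% inhibition of signal versus neutral control wells; inconclusive means half to three quarters of replicates exceed 75% inhibition; inactive means fewer than half of replicates exceed 75% inhibition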
* = called active by the depositor; ? = inconclusive; . = no result given.

SMILES	HSF1 inhib	ALR H2O2 inh	HSF1 activator	AI-2 QS modul	PHOSPHO1 block	HCV core dimer	JMH597 growth rt	BB721 lum counter	BB721 growth	JMH597 AI-2 mod
COc1ccc(-c2nc(CN3CCC(C(=O)NC4CCCC4)CC3)c(C)o2)cc1OC	-5	-6	-1	13	13	-8	.	.	.	.
Cc1onc(-c2ccccc2)c1-c1nnc(CN2CCN(S(=O)(=O)c3ccccc3F)CC2)o1	.	-2	.	.	.	.	.	.	.	.
CC(C)(Oc1ccc(Cl)cc1)C(=O)NNC(=O)c1ccc(Br)o1	.	-3	.	4	17	.	.	.	.	.
CC(C)c1ccc(NC(=S)NCCc2c[nH]c3ccccc23)cc1	-7	-4	14	-2	-3	6	.	.	.	.
CCOC(=O)c1c(NC(=O)Cn2ccsc2=N)sc(C)c1C	-1	8	29	10	-66	3	.	.	.	.
CCOc1ccc(N2Nc3n[nH]c(N)c3N2)cc1	-42	.	-44	11	-4	-23	.	.	.	.
O=C(CCN1C(=O)[C@@H]2Cc3ccccc3CN2C1=O)N[C@@H](Cc1ccccc1)C(=O)O	-9	-46	-8	25	-28	-7	.	.	.	.
O=C(/C=C/c1ccccc1[N+](=O)[O-])Oc1ccccc1	-11	4	0	-81*	16	-1	-9	79*	14	88*
Nc1nc(NCc2ccccc2)nc(-c2ccccc2)n1	6	-4	22	-82*	-26	-15	-25	87*	-37	92*
Cc1ccc(S(=O)c2snnc2C)cc1 (configuration not stated)	-3	.	-16	7	36	-6	.	.	.	.
CCCc1cc(C(=O)Nc2ccc(F)c(Cl)c2)no1	17	.	23	-82*	28	-2	38	96*	-78	97*
CCC(C(=O)NC1CC1)n1nc(C)c2c(C)n(-c3ccc(C)cc3)nc2c1=O (configuration not stated)	5	1	21	3	27	-4	.	.	.	.
CC(C)c1ccc(NC(=O)CNS(=O)(=O)c2ccc(F)cc2)cc1	-8	.	-6	-77*	25	0	10	89*	6	93*
OC1(c2ccc(Cl)c(Cl)c2)C[n+]2ccccc2N1Cc1ccccc1 (configuration not stated)	-1	-5	8	55	33	3	.	.	.	.
CN1C(=O)N(C)c2cccc3cccc1c23	-2	-19	3	16	11	-8	.	.	.	.
COC(=O)c1ccc(Oc2ccc(C(C)(C)C)cc2)c([N+](=O)[O-])c1	-2	-7	-7	?	24	4	32	84*	?	91*
O=C(Nc1cc(-c2ccccc2)[nH]n1)c1ccccc1F	28	49	49	-86*	12	-2	12	92*	-3	94*
O=C(/C=C/c1ccccc1)Nn1cnc2ccccc2c1=O	-6	1	17	-88*	2	-8	19	98*	-1	99*
O=c1c2c(O)cc(O)cc2oc2c(O)ccc(O[C@H]3O[C@@H](CO)[C@H](O)[C@@H](O)[C@@H]3O)c12	.	20	.	.	.	.	.	.	.	.
Cc1ccc([N+](=O)[O-])cc1NC(=O)CSc1nncc2ccccc12	31	0	21	32	17	6	.	.	.	.
Cc1ccc(NC(=O)Cn2nc(C)c3ccccc3c2=O)cc1	7	7	5	-85*	-12	-2	11	97*	-4	98*
